One compound from ChEMBL document CHEMBL3390837, “Bridged tetrahydroisoquinolines as selective NADPH oxidase 2 (Nox2) inhibitors” (Medchemcomm, 2013) can be followed below.

Activity calls are given as the source filed them. The rule behind the calls is not given here.

In data set [1] the target is T1, NADPH oxidase 2 (Homo sapiens, UniProt P04839).
T1 sequence (P04839 whole entry): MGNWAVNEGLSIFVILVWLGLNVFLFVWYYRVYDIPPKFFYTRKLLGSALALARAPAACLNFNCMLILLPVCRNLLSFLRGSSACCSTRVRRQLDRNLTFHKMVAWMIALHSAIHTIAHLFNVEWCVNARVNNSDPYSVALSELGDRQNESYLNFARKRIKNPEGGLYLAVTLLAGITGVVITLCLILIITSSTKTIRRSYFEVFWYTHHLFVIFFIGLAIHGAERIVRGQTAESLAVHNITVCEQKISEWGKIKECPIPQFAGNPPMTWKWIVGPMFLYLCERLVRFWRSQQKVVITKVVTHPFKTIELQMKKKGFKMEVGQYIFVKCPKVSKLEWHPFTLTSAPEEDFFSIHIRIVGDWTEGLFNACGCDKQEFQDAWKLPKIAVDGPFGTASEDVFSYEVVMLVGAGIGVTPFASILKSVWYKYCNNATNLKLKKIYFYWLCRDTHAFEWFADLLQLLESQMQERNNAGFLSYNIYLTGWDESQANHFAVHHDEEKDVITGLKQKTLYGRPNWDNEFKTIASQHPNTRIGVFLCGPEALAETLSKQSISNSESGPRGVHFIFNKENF
Kind of data set: Inhibition of full length human NOX2 transfected in COS 22 cells assessed as inhibition of Phorbol 12-myristate 13-acetate-stimulated ROS generation by measuring H2O2 production by fluorescence assay in presence of superoxide dismutase. The class given is cell-based. The note with it: read-out: IC50. The gist of the method: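 Intact COS-Nox2 cells in Hepes pH 7.4 buffer with 0.1 mM Amplex Red, 0.32 U/ml HRP and 150 U/mL SOD, drug 15 min at 37 °C; started with 5 µM PMA; fluorescence monitored 1 h at 37 °C; rate as RFU/min minus unstimulated cells; % of vehicle control.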

The target in data set [2] is Xanthine dehydrogenase/oxidase (Bos taurus, UniProt P80457). As to the kind of experiment: Inhibition of bovine milk xanthine oxidase assessed as hypoxanthine-stimulated ROS generation by measuring H2O2 production at 25 to 50 uM by fluorescence assay. Conditions: cattle.
Chain of Xanthine dehydrogenase/oxidase (P80457 whole entry): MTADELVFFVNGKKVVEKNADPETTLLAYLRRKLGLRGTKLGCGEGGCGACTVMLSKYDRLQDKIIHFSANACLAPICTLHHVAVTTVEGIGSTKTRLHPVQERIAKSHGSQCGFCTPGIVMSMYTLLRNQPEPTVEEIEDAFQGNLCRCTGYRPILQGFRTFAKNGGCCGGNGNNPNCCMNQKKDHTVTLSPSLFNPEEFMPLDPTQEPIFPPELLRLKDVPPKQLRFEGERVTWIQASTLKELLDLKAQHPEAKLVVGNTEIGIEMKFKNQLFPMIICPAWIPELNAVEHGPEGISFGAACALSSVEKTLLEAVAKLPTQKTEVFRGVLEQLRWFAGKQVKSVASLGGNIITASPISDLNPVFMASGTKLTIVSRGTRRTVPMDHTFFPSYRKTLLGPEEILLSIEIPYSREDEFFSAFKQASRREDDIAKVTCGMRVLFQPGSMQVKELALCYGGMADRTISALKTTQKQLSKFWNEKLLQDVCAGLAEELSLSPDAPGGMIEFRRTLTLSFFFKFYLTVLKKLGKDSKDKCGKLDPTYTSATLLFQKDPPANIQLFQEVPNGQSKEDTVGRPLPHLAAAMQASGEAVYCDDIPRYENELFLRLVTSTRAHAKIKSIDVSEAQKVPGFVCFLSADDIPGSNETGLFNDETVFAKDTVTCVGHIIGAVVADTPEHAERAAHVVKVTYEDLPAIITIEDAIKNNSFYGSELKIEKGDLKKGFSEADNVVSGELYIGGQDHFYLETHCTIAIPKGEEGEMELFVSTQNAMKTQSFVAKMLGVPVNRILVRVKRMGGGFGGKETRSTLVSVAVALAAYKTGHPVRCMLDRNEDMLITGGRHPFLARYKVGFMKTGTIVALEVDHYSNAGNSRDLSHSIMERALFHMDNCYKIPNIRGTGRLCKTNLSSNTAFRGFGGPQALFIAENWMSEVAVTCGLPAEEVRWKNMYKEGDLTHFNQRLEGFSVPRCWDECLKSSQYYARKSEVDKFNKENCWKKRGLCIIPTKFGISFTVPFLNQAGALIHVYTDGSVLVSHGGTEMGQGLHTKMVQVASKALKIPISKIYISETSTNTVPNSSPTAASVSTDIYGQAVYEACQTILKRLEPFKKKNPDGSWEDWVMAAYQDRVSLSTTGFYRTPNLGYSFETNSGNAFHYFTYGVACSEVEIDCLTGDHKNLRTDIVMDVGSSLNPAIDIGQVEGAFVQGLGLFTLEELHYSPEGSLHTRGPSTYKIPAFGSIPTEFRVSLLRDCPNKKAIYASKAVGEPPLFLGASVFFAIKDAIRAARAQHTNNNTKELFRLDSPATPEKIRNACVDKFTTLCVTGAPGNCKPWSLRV
A further data set has as its target T2, NADPH oxidase 1 (Homo sapiens, UniProt Q9Y5S8).
T2 sequence (Q9Y5S8 whole entry): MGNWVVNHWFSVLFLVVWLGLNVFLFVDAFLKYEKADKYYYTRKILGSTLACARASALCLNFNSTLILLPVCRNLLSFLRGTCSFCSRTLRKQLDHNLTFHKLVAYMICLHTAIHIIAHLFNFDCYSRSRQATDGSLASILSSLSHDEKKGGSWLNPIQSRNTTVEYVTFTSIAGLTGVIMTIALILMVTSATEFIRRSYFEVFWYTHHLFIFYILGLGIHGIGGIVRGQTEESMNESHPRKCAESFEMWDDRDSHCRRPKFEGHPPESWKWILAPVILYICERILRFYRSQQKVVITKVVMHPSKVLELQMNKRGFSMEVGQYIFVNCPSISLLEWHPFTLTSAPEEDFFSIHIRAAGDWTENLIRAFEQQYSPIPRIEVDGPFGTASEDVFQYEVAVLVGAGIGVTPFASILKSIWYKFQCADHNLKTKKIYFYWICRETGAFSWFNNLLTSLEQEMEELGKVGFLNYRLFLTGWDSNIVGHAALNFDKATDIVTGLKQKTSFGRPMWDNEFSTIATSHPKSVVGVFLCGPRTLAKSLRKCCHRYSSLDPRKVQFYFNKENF
Kind of data set: Inhibition of full length human NOX1 transfected in COS 22 cells assessed as inhibition of constitutive ROS generation by chemiluminescence assay. Conditions: read-out: IC50.

In another data set the target is T3, NADPH oxidase 5 (Homo sapiens, UniProt Q96PH1).
T3 sequence (Q96PH1 whole entry): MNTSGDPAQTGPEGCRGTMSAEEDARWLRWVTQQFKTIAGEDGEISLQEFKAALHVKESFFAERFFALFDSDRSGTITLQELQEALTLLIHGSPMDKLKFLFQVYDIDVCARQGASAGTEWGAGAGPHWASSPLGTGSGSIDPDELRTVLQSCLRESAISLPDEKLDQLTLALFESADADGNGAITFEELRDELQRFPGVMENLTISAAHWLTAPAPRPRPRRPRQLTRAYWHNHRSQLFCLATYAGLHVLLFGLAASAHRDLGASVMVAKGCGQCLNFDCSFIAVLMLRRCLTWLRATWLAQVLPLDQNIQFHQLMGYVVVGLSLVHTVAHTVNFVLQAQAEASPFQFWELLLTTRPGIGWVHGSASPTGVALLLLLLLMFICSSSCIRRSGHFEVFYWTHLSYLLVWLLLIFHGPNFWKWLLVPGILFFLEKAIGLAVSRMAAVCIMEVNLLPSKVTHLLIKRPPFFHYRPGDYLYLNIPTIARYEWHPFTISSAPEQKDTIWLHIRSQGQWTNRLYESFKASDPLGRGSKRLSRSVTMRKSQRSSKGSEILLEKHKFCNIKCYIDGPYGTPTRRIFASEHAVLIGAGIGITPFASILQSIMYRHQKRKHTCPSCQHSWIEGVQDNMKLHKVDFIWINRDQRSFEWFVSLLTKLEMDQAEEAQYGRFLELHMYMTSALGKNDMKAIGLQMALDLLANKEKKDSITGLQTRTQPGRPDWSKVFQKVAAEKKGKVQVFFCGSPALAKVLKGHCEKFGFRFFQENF
As to the kind of experiment: Inhibition of full length human NOX5 transfected in HEK cells assessed as inhibition of ionomycin-stimulated ROS generation by chemiluminescence assay. The class given is cell-based, HEK293. An outline of the steps:
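HEK-Nox5 cells at 5 × 10⁴ cells/well in OPTIMEM, 10 min at 37 °C in PBS with L-012, then stimulated with 1 µM PMA/0.1 µM ionomycin; luminescence over time; SOD 150 U/mL used to confirm superoxide specificity. IC50 by three-parameter fit, Hill slope 1, top/bottom fixed 100/0.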

The target of data set [3] is T1, NADPH oxidase 2. Kind of data set: Inhibition of full length human NOX2 transfected in COS 22 cells assessed as inhibition of Phorbol 12-myristate 13-acetate-stimulated ROS generation by chemiluminescence assay. The class given is cell-based. Conditions: read-out: IC50. The gist of the method: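 COS-Nox2 (COS-7 stably expressing human p22phox, Nox2, p47phox, p67phox) plated in OPTIMEM at 2.5 x 10³ cells/well; 10 min at 37 °C in PBS with L-012, then stimulated with 5 µM PMA; luminescence followed over time; superoxide specificity checked with SOD 150 U/mL. IC50 by three-parameter non-linear fit, Hill slope 1, top/bottom fixed 100/0.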

Data set [4] has as its target T4, NADPH oxidase 2 (Homo sapiens) (UniProt P04839).
T4 sequence (whole entry): T1 sequence (P04839 whole entry)
As to the kind of experiment: Inhibition of full length human NOX2 transfected in COS 22 cells assessed as inhibition of lithium dodecyl sulphate-stimulated ROS generation at 6.3 uM preincubated for 15 mins followed by lithium dodecyl sulphate challenge by cell-free assay in presence of NADPH. An outline of the steps: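 COS-Nox2 lysate (freeze/thaw ×5, needle passage, 1000 × g spin, kept near 0 °C) at 5 × 10⁵ cell equivalents/well in 65 mM sodium phosphate pH 7.0 with 1 mM EGTA, 10 µM FAD, 1 mM MgCl₂, 2 mM NaN₃, 0.2 mM cytochrome c; superoxide from initial 10-min linear rate of SOD-inhibitable cytochrome c reduction at 550 nm (21.1 mM⁻¹ cm⁻¹).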

A word on the IC50: it is the point on the concentration scale where inhibition reaches its midpoint. For the compound `C=C(C)C[C@@H]1N[C@H]2CC(C)(C)[C@@H]1c1c(Br)cccc12` (racemic), the IC50 on NADPH oxidase 2 [1] came to 40 µM; on NADPH oxidase 1 it was 31 µM; on NADPH oxidase 5, 20 µM; at NADPH oxidase 2 [3] it was 46 µM. Moreover, the “inhibition (INH)” value in data set [2] was “Not Active”. Besides, the inhibition result in data set [4] was “Active”.
